No end group written: not given here. *: point of attachment. Biotin = O=C1N[C@H]2[C@H](CS[C@H]2CCCCC(=O)*)N1
T1: LYP300 (Homo sapiens, UniProt Q9Y2R2)
T1 sequence (Q9Y2R2 1-300): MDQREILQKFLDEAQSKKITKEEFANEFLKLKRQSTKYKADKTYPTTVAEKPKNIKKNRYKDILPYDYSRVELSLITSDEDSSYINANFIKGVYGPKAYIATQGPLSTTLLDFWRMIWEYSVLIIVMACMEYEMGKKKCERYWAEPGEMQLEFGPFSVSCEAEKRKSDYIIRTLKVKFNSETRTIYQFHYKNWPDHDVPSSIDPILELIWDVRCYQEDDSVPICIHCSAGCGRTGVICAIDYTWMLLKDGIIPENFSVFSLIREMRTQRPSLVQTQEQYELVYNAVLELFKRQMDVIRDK

B1: LYP/S227: inactive mutant of LYP (protein, UniProt Q9Y2R2 1-807, looked up, variant C227S)
Tyrosine-protein phosphatase …: MDQREILQKFLDEAQSKKITKEEFANEFLKLKRQSTKYKADKTYPTTVAEKPKNIKKNRYKDILPYDYSRVELSLITSDEDSSYINANFIKGVYGPKAYIATQGPLSTTLLDFWRMIWEYSVLIIVMACMEYEMGKKKCERYWAEPGEMQLEFGPFSVSCEAEKRKSDYIIRTLKVKFNSETRTIYQFHYKNWPDHDVPSSIDPILELIWDVRCYQEDDSVPICIHSSAGCGRTGVICAIDYTWMLLKDGIIPENFSVFSLIREMRTQRPSLVQTQEQYELVYNAVLELFKRQMDVIRDKHSGTESQAKHCIPEKNHTLQADSYSPNLPKSTTKAAKMMNQQRTKMEIKESSSFDFRTSEISAKEELVLHPAKSSTSFDFLELNYSFDKNADTTMKWQTKAFPIVGEPLQKHQSLDLGSLLFEGCSNSKPVNAAGRYFNSKVPITRTKSTPFELIQQRETKEVDSKENFSYLESQPHDSCFVEMQAQKVMHVSSAELNYSLPYDSKHQIRNASNVKHHDSSALGVYSYIPLVENPYFSSWPPSGTSSKMSLDLPEKQDGTVFPSSLLPTSSTSLFSYYNSHDSLSLNSPTNISSLLNQESAVLATAPRIDDEIPPPLPVRTPESFIVVEEAGEFSPNVPKSLSSAVKVKIGTSLEWGGTSEPKKFDDSVILRPSKSVKLRSPKSELHQDRSSPPPPLPERTLESFFLADEDCMQAQSIETYSTSYPDTMENSTSSKQTLKTPGKSFTRSKSLKILRNMKKSICNSCPPNKPAESVQSNNSSSFLNFGFANRFSKPKGPRNPPPTWNI
B2: LYP: lymphoid tyrosine phosphatase LYP, encoded by the PTPN22 gene (protein, UniProt Q9Y2R2 1-807, looked up)
Tyrosine-protein phosphatase …: MDQREILQKFLDEAQSKKITKEEFANEFLKLKRQSTKYKADKTYPTTVAEKPKNIKKNRYKDILPYDYSRVELSLITSDEDSSYINANFIKGVYGPKAYIATQGPLSTTLLDFWRMIWEYSVLIIVMACMEYEMGKKKCERYWAEPGEMQLEFGPFSVSCEAEKRKSDYIIRTLKVKFNSETRTIYQFHYKNWPDHDVPSSIDPILELIWDVRCYQEDDSVPICIHCSAGCGRTGVICAIDYTWMLLKDGIIPENFSVFSLIREMRTQRPSLVQTQEQYELVYNAVLELFKRQMDVIRDKHSGTESQAKHCIPEKNHTLQADSYSPNLPKSTTKAAKMMNQQRTKMEIKESSSFDFRTSEISAKEELVLHPAKSSTSFDFLELNYSFDKNADTTMKWQTKAFPIVGEPLQKHQSLDLGSLLFEGCSNSKPVNAAGRYFNSKVPITRTKSTPFELIQQRETKEVDSKENFSYLESQPHDSCFVEMQAQKVMHVSSAELNYSLPYDSKHQIRNASNVKHHDSSALGVYSYIPLVENPYFSSWPPSGTSSKMSLDLPEKQDGTVFPSSLLPTSSTSLFSYYNSHDSLSLNSPTNISSLLNQESAVLATAPRIDDEIPPPLPVRTPESFIVVEEAGEFSPNVPKSLSSAVKVKIGTSLEWGGTSEPKKFDDSVILRPSKSVKLRSPKSELHQDRSSPPPPLPERTLESFFLADEDCMQAQSIETYSTSYPDTMENSTSSKQTLKTPGKSFTRSKSLKILRNMKKSICNSCPPNKPAESVQSNNSSSFLNFGFANRFSKPKGPRNPPPTWNI
modifications: HA tag
B3: LYP300: truncation of LYP immediately C-terminal to the catalytic domain (amino acids 1−300) (protein)
chain: MDQREILQKFLDEAQSKKITKEEFANEFLKLKRQSTKYKADKTYPTTVAEKPKNIKKNRYKDILPYDYSRVELSLITSDEDSSYINANFIKGVYGPKAYIATQGPLSTTLLDFWRMIWEYSVLIIVMACMEYEMGKKKCERYWAEPGEMQLEFGPFSVSCEAEKRKSDYIIRTLKVKFNSETRTIYQFHYKNWPDHDVPSSIDPILELIWDVRCYQEDDSVPICIHCSAGCGRTGVICAIDYTWMLLKDGIIPENFSVFSLIREMRTQRPSLVQTQEQYELVYNAVLELFKRQMDVIRDK
modifications: left off: HA, N-terminal, kept
B4: LYP300/S227: inactive mutant of LYP300 (protein, UniProt Q9Y2R2 1-300, looked up, fragment C227S)
chain: MDQREILQKFLDEAQSKKITKEEFANEFLKLKRQSTKYKADKTYPTTVAEKPKNIKKNRYKDILPYDYSRVELSLITSDEDSSYINANFIKGVYGPKAYIATQGPLSTTLLDFWRMIWEYSVLIIVMACMEYEMGKKKCERYWAEPGEMQLEFGPFSVSCEAEKRKSDYIIRTLKVKFNSETRTIYQFHYKNWPDHDVPSSIDPILELIWDVRCYQEDDSVPICIHSSAGCGRTGVICAIDYTWMLLKDGIIPENFSVFSLIREMRTQRPSLVQTQEQYELVYNAVLELFKRQMDVIRDK
B5: LYP320: LYP truncation, amino acids 1−320 (protein)
chain: MDQREILQKFLDEAQSKKITKEEFANEFLKLKRQSTKYKADKTYPTTVAEKPKNIKKNRYKDILPYDYSRVELSLITSDEDSSYINANFIKGVYGPKAYIATQGPLSTTLLDFWRMIWEYSVLIIVMACMEYEMGKKKCERYWAEPGEMQLEFGPFSVSCEAEKRKSDYIIRTLKVKFNSETRTIYQFHYKNWPDHDVPSSIDPILELIWDVRCYQEDDSVPICIHCSAGCGRTGVICAIDYTWMLLKDGIIPENFSVFSLIREMRTQRPSLVQTQEQYELVYNAVLELFKRQMDVIRDKHSGTESQAKHCIPEKNHTLQ
modifications: left off: His6, end not stated, cleaved
B6: LYP423: LYP truncation, amino acids 1−423 (protein, UniProt Q9Y2R2 1-423, looked up, fragment)
chain: MDQREILQKFLDEAQSKKITKEEFANEFLKLKRQSTKYKADKTYPTTVAEKPKNIKKNRYKDILPYDYSRVELSLITSDEDSSYINANFIKGVYGPKAYIATQGPLSTTLLDFWRMIWEYSVLIIVMACMEYEMGKKKCERYWAEPGEMQLEFGPFSVSCEAEKRKSDYIIRTLKVKFNSETRTIYQFHYKNWPDHDVPSSIDPILELIWDVRCYQEDDSVPICIHCSAGCGRTGVICAIDYTWMLLKDGIIPENFSVFSLIREMRTQRPSLVQTQEQYELVYNAVLELFKRQMDVIRDKHSGTESQAKHCIPEKNHTLQADSYSPNLPKSTTKAAKMMNQQRTKMEIKESSSFDFRTSEISAKEELVLHPAKSSTSFDFLELNYSFDKNADTTMKWQTKAFPIVGEPLQKHQSLDLGSLLFE

What was measured:
LYP300 = molecular target: T1, LYP300; experiment: Phosphatase assay, trans effect of peptides on LYP300; type: biochemical; details: Figure 5A,C; 5 nM LYP300; DiFMUP; Bis-Tris pH 6.0
LYP [1] = type: biochemical, human; details: Figure 2D; Vmax, 1 nM enzyme, 0.16 mM peptide, triplicate
LYP [2] = type: biochemical, human; details: Figure 2C; Vmax, 1 nM enzyme, 0.4 mM DiFMUP, triplicate
Summary of the method: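 FLAG-tagged full-length LYP and C-terminal truncations (aa 1−300, 1−423, 1−517, 1−600) were expressed in baculovirus-infected Sf9 cells. They were purified on M2-FLAG beads, eluted with FLAG peptide plus DTT into 50 mM Tris-HCl pH 8.0, 0.5 mM EDTA, 1 mM DTT (>80% pure). Activity was measured under Vmax conditions in 50−100 mM Bis-Tris pH 6.0, 1−5 mM DTT. DiFMUP hydrolysis was followed continuously by fluorescence (ex 360, em 460 nm), with background subtracted using no-enzyme triplicates.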

[3] = system: T cell receptor (TCR) signaling; details: T cells; ref [4]-[8]; cited from earlier work
[4] = Gel filtration chromatography; type: physicochemical; details: Superdex 75 10/300 GL; TNE and phosphatase buffers
LYP [5] = experiment: Phosphatase kinetics of LYP300 and LYP320 from E. coli on pTyr peptide; type: biochemical, human; details: purified from bacterial lysates
LYP [6] = experiment: Phosphatase kinetics of LYP300 and LYP320 from E. coli on DiFMUP; type: biochemical, human; details: purified from bacterial lysates
Summary of the method: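 LYP300 and LYP320 (aa 1−300, 1−320) expressed in BL21(DE3) from pET28a. Purified by Ni2+-NTA, His tag cleaved with thrombin, protease removed on benzamidine, dialysed into 50 mM Tris-HCl pH 8.0, 0.5 mM EDTA, 1 mM DTT. 5 nM enzyme was assayed in Bis-Tris pH 6.0/DTT over a DiFMUP concentration range. Fluorescence (ex 360, em 460 nm) was read continuously at initial rate. Triplicates were corrected against no-enzyme blanks and fitted to Michaelis–Menten.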

Molecule | Phosphatase activity on pTyr peptide (LYP [1]) | Phosphatase activity on DiFMUP (LYP [2]) | other results
HSGTESQAKHCIPEKNHTLQ [peptide of amino acids 301−320] | – | – | Inhibition of LYP300 phosphatase activity by peptide (LYP300): substantial inhibition of the phosphatase activity
biotin-ATAPRIDDEIPPPLPVRTPESFIVVEEAGEFSPNVPKSLS (Biotin-ATAPRIDDEIPPPLPVRTPESFIVVEEAGEFSPNVPKSLS) [peptide of amino acids 604−643, reference compound] | – | – | Inhibition of LYP300 phosphatase activity by peptide (LYP300): did not lead to any significant inhibition of the phosphatase activity
B1 | did not exhibit any activity | did not exhibit any activity | –
B2 | – | – | Inhibition of T cell receptor signaling [3]: potently inhibit T cell receptor (TCR) signaling
B3 | greatly increased phosphatase activity | greatly increased phosphatase activity | Oligomeric state by gel filtration [4]: elute as monomers
B4 | did not exhibit any activity | did not exhibit any activity | –
B5 | – | – | Activity relative to LYP300 on pTyr peptide (LYP [5]): consistently less active than LYP300; Oligomeric state by gel filtration [4]: elute as monomers; Activity relative to LYP300 on DiFMUP (LYP [6]): consistently less active than LYP300
B6 | slightly increased activity | slightly increased activity | –

From publication PMC3113683 (Biochemistry, 2009)
